Source: ChEMBL document CHEMBL1121674, “Gastric antisecretory agents. 2. Antisecretory activity of 9-[(aminoalkyl)thio]-9H-xanthenes and 5-[(aminoalkyl)thio]-5H-[1]benzopyrano[2,3-b]pyridines” (1981)

Key:
Canis familiaris [1] = assay: Percent reduction of histamine stimulated gastric acid secretion in adult mongrel dog after intravenous administration at 5 mg/kg.; assay type: functional, Canis lupus familiaris, Stomach
Outline: (§1)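 Heidenhain-pouch mongrel dogs given histamine infusion at 0.4 (μg/kg)/min. Compound given iv 1 h after infusion start. 30-min collections, volume recorded and aliquot titrated for acid. AO = volume × acid concentration, summed for 3 h post-dose and divided by 3-h control AO from the same dog. % inhibition = 100 − percent of control. Usually one dog per compound.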

Rattus norvegicus = assay: Percent reduction of gastric acid secretion in pylorus ligated rat after intraperitoneal administration at 40 mg/kg.; assay type: functional, Stomach
Outline: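 Male Charles River CD outbred albino rats, 150-200 g, pylorus ligated; compound dissolved in 2.5% Tween 80 and given ip (0.5 mL/200 g) at ligation. Stomachs removed after 4 h. Gastric content volume recorded, acid titrated with 0.1 N NaOH to pH 7.0, AO in mequiv/4 h. Six rats per compound, eight controls; % inhibition = 100 − 100×(mean test AO/mean control AO); Student's t test.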

Canis familiaris [2] = assay: Percent reduction of histamine stimulated gastric acid secretion in adult mongrel dog after intravenous administration of compound at 5 mg/kg; stimulated gastric acid secretion; assay type: functional, organism-based; parameters: dose 5 mg/kg; settings: Canis lupus familiaris, Stomach; outline: as §1
Canis familiaris [3] = assay: Percent reduction of histamine stimulated gastric acid secretion in adult mongrel dog after peroral administration of compound at 8 mg/kg; assay type: functional, Canis lupus familiaris, Stomach; settings: route oral
Outline: (§2)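 Heidenhain-pouch mongrel dogs given histamine infusion at 0.4 (μg/kg)/min. Compound given orally by gavage 1 h after infusion start. 30-min secretions collected and titrated for acid. AO = volume × acid concentration, summed over 3 h after dosing and expressed against 3-h control AO in the same dog. % inhibition = 100 − percent of control. Usually a single dog.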

Canis familiaris [4] = assay: Percent reduction of histamine stimulated gastric acid secretion in adult mongrel dog after peroral administration of compound at 8 mg/kg; Animal vomited upon compound administration; assay type: functional, organism-based; parameters: dose 8 mg/kg; settings: Canis lupus familiaris, Stomach; outline: as §2

Structure (SMILES) | Reduction (Canis familiaris [1]) [%] | Reduction (Rattus norvegicus) [%] | Reduction (Canis familiaris [2]) | Reduction (Canis familiaris [3]) [%] | Reduction (Canis familiaris [4])
Cc1cccc2c1Oc1ccccc1C2SCCN1CCOCC1.Cl (stereo not drawn) | <30 | 71 |  |  | 
COc1ccc2c(c1)C(SCCN1CCOCC1)c1ccccc1O2.Cl (stereo not drawn) |  | 94 | stimulated gastric acid secretion |  | 
CN(C)CCSC1c2ccccc2Oc2ccccc21.Cl | <30 | 65 |  |  | 
Cl.NCCSC1c2ccccc2Oc2ccc(Cl)cc21 (stereo not drawn) | <30 | 74 |  |  | 
Cl.NCCCSC1c2ccccc2Oc2ccc(Cl)cc21 (stereo not drawn) | 39 | 89 |  |  | 
COc1ccc2c(c1)Oc1ccccc1C2SCCN1CCOCC1.Cl (stereo not drawn) | 77 | 44 |  | <30 | 
Cc1cccc2c1Oc1ccccc1C2SCCCN.Cl (stereo not drawn) | 87 | 71 |  |  | Animal vomited upon compound administration
Cl.Clc1cccc2c1Oc1ccccc1C2SCCN1CCCCC1 (stereo not drawn) | 44 | 87 |  |  | 
Cl.c1ccc2c(c1)Oc1ccccc1C2SCCN1CCOCC1 | 56 | 93 |  | <30 | 
CN(C)CCSC1c2ccccc2Oc2ccc(Cl)cc21.Cl (stereo not drawn) | <30 | 55 |  |  | 
COc1ccc2c(c1)C(SCCN1CCCCC1)c1ccccc1O2.Cl (stereo not drawn) | <30 | 73 |  |  | 
Cl.c1ccc2c(c1)Oc1ccccc1C2SCCCN1CCOCC1 | 47 | 98 |  |  | 
Cl.c1ccc2c(c1)Oc1ccccc1C2SCCCN1CCCCC1 | 30 | 88 |  |  | 
Cl.NCCSC1c2ccccc2Oc2ncccc21 (stereo not drawn) | <30 | <30 |  |  | 
CN(C)CCSC1c2ccccc2Oc2ncccc21.Cl (stereo not drawn) | <30 | 79 |  |  | 
COc1ccc2c(c1)Oc1ccccc1C2SCCN1CCCCC1.Cl (stereo not drawn) | <58 | 47 |  | <30 | 
CN/C(=N\CCSCc1nc[nH]c1C)NC#N [CIMETIDINE] | 84 | 74 |  | 86 | 

Structure (SMILES) | Reduction (Canis familiaris [1]) [%] | Reduction (Rattus norvegicus) [%] | Reduction (Canis familiaris [2]) | Reduction (Canis familiaris [3]) [%] | Reduction (Canis familiaris [4])
Cl.Clc1cccc2c1Oc1ccccc1C2SCCN1CCOCC1 (stereo not drawn) | 42 | 86 |  |  | 
Cl.NCCCSC1c2ccccc2Oc2cc(Cl)ccc21 (stereo not drawn) | <30 | 79 |  |  | 
Cl.c1ccc2c(c1)Oc1ncccc1C2SCCCN1CCOCC1 (stereo not drawn) |  | 62 |  |  | 
Cl.NCCCSC1c2ccccc2Oc2c(Cl)cccc21 (stereo not drawn) | 33 | 99 |  |  | 
Cl.NCCCSC1c2ccccc2Oc2ccccc21 | 68 | 44 |  |  | Animal vomited upon compound administration
Cl.NCCSC1c2ccccc2Oc2ccccc21 | <30 | 35 |  |  | 
Cl.Clc1ccc2c(c1)Oc1ccccc1C2SCCN1CCOCC1 (stereo not drawn) | 39 | 70 |  |  | 
Cl.c1ccc2c(c1)Oc1ccccc1C2SCCN1CCCCC1 | <30 | 98 |  |  | 
Cl.c1ccc2c(c1)Oc1ncccc1C2SCCN1CCOCC1 (stereo not drawn) | 66 | 64 |  |  | 
COc1ccc2c(c1)C(SCCN(C)C)c1ccccc1O2.Cl (stereo not drawn) | <30 | 63 |  |  | 
Cc1ccc2c(c1)C(SCCN1CCCCC1)c1ccccc1O2.Cl (stereo not drawn) | <30 | 88 |  |  | 
Cc1ccc2c(c1)C(SCCN1CCOCC1)c1ccccc1O2.Cl (stereo not drawn) | 50 | 93 |  |  | 
Cc1ccc2c(c1)C(SCCCN)c1ccccc1O2.Cl (stereo not drawn) | 80 | 100 |  | <50 | 
Cc1cccc2c1Oc1ccccc1C2SCCN1CCCCC1.Cl (stereo not drawn) | <30 | 85 |  |  | 
Cl.Clc1ccc2c(c1)Oc1ccccc1C2SCCN1CCCCC1 (stereo not drawn) | <30 | 80 |  |  | 
Cl.c1ccc2c(c1)Oc1ncccc1C2SCCN1CCCCC1 (stereo not drawn) | 63 | 61 |  | <30 | 
